In assay [1] the test system is Aorta. Kind of assay: Vasorelaxant activity in potassium depolarized guinea pig aortic strip assessed as inhibition of calcium-induced contraction at 100 uM. Type of assay: functional. The conditions noted are these: Cavia porcellus.
Assay [2] is described as follows: Negative inotropic activity against potassium-induced contraction in guinea pig left atrium assessed as decrease in developed tension. Format: functional, tissue-based. Particulars: Cavia porcellus, Cardiac atrium.
Assay [3] in a line: Negative chronotropic activity against potassium-induced contraction in guinea pig left atrium assessed as decrease atrial rate at 100 uM relative to control. Type of assay: functional, Cavia porcellus, Cardiac atrium. Also on record: scale not given: the % may be the effect or the level left.
A short description of assay [4]: Negative inotropic activity against potassium-induced contraction in guinea pig left atrium assessed as decrease in developed tension at 10 uM relative to control. Format: functional, Cavia porcellus, Cardiac atrium. Also on record: scale not given: the % may be the effect or the level left.
The nature of assay [5]: Antiarrhythmic activity in sinusoidal alternating current-induced guinea pig left atrium assessed as increase in current strength at which extra beats occur at 5 uM measured every 30 mins. Format: functional, Cavia porcellus, Cardiac atrium. In short, it runs like this: (§1)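 Isolated guinea pig left atria, electrically driven at 1 Hz, were exposed to sinusoidal alternating current to induce arrhythmia. The read-out was the rise in the ac-arrhythmia threshold over concentrations up to 100 μM.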

For assay [6], the system named is Aorta. Briefly: Vasorelaxant activity in potassium depolarized guinea pig aortic strip assessed as inhibition of calcium-induced contraction at 50 uM. Format: functional. The conditions noted are these: Cavia porcellus.
A short description of assay [7]: Negative chronotropic activity against potassium-induced contraction in guinea pig left atrium assessed as decrease atrial rate at 10 uM relative to control. Type of assay: functional, Cavia porcellus, Cardiac atrium. Details: scale not given: the % may be the effect or the level left.
Assay [8] in a line: Negative inotropic activity against potassium-induced contraction in guinea pig left atrium assessed as decrease in developed tension at 1 uM relative to control. Details: scale not given: the % may be the effect or the level left. Type of assay: functional, Cavia porcellus, Cardiac atrium.
The nature of assay [9]: Antiarrhythmic activity in sinusoidal alternating current-induced guinea pig left atrium assessed as increase in current strength at which extra beats occur at 10 uM measured every 30 mins. Format: functional, Cavia porcellus, Cardiac atrium. In short, it runs like this:
as §1

The species named for assay [10] is Cavia porcellus. Briefly: Agonist activity at muscarinic M2 receptor in guinea pig left atrium assessed as negative ionotropic activity in presence of 1 uM atropine. Particulars: Cardiac atrium. Type of assay: functional, tissue-based. In short, it runs like this:
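Isolated guinea-pig left atria electrically driven at 1 Hz; contractile force (inotropy) recorded. Potency values derived by probit analysis (Litchfield and Wilcoxon).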

Assay [11] is described as follows: Negative chronotropic activity against potassium-induced contraction in guinea pig left atrium assessed as decrease atrial rate. Type of assay: functional, tissue-based. The conditions noted are these: Cavia porcellus, Cardiac atrium.
The nature of assay [12]: Negative chronotropic activity against potassium-induced contraction in guinea pig left atrium assessed as decrease atrial rate at 50 uM relative to control. Also on record: scale not given: the % may be the effect or the level left. Type of assay: functional, Cavia porcellus, Cardiac atrium.
Assay [13] is described as follows: Negative inotropic activity against potassium-induced contraction in guinea pig left atrium assessed as decrease in developed tension at 50 uM relative to control. Also on record: scale not given: the % may be the effect or the level left. Type of assay: functional, Cavia porcellus, Cardiac atrium.
Assay [14] is described as follows: Antiarrhythmic activity in sinusoidal alternating current-induced guinea pig left atrium assessed as increase in current strength at which extra beats occur measured every 30 mins. Format: functional, tissue-based. The conditions noted are these: Cavia porcellus, Cardiac atrium, 0.5 h. In short, it runs like this: as §1
Assay [15] is described as follows: Antiarrhythmic activity in sinusoidal alternating current-induced guinea pig left atrium assessed as increase in current strength at which extra beats occur at 100 uM measured every 30 mins. Format: functional, Cavia porcellus, Cardiac atrium. In short, it runs like this: as §1
Assay [16] is described as follows: Cardioprotective effect in Langendorff perfused guinea pig spontaneously beating […] assessed as duration of ventricular action potential at 10 uM (RVb = 140 to 161 +/- 2 to 8 ms). Format: functional, Cavia porcellus, Cardiac ventricle. In short, it runs like this:
(§2)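 Whole guinea pig hearts were Langendorff-perfused and their ECG recorded at graded concentrations. Intervals read were PR (atrioventricular conduction time), QT (ventricular action potential duration) and QRS (intraventricular conduction time).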

Assay [17] in a line: Cardioprotective effect in Langendorff perfused guinea pig spontaneously beating […] assessed as duration of ventricular action potential at 1 uM (RVb = 140 to 161 +/- 2 to 8 ms). Type of assay: functional, Cavia porcellus, Cardiac ventricle. In short, it runs like this:
as §2

Assay [18] is described as follows: Cardioprotective effect in Langendorff perfused guinea pig spontaneously beating […] assessed as atrioventicular conduction time at 1 uM (RVb = 50 to 55 +/- 1 to 4 ms). Type of assay: functional. Particulars: Cavia porcellus. In short, it runs like this:
as §2

A short description of assay [19]: Ratio of compound to auinidine for antiarrhythmic activity in sinusoidal alternating current-induced guinea pig left atrium. Type of assay: functional, Cavia porcellus, Cardiac atrium. In short, it runs like this:
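The antiarrhythmic EC50 was taken from the ac-arrhythmia threshold rise in 1 Hz-driven guinea pig left atria, using probit analysis.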

The nature of assay [20]: Cardioprotective effect in Langendorff perfused guinea pig spontaneously beating […] assessed as duration of ventricular action potential at 0.1 uM (RVb = 140 to 161 +/- 2 to 8 ms). Format: functional, Cavia porcellus, Cardiac ventricle. In short, it runs like this: as §2
Assay [21] is described as follows: Cardioprotective effect in Langendorff perfused guinea pig spontaneously beating […] assessed as duration of ventricular action potential at 0.01 uM (RVb = 140 to 161 +/- 2 to 8 ms). Type of assay: functional, Cavia porcellus, Cardiac ventricle. In short, it runs like this: as §2
Assay [22] in a line: Cardioprotective effect in Langendorff perfused guinea pig spontaneously beating […] assessed as duration of ventricular action potential at 0.001 uM (RVb = 140 to 161 +/- 2 to 8 ms). Type of assay: functional, Cavia porcellus, Cardiac ventricle. In short, it runs like this:
as §2

A short description of assay [23]: Cardioprotective effect in Langendorff perfused guinea pig spontaneously beating […] assessed as intraventicular conduction time at 10 uM (RVb = 19 to 24 +/- 1 to 2 ms). Format: functional. Particulars: Cavia porcellus. In short, it runs like this: as §2
Assay [24] in a line: Cardioprotective effect in Langendorff perfused guinea pig spontaneously beating […] assessed as intraventicular conduction time at 1 uM (RVb = 19 to 24 +/- 1 to 2 ms). Format: functional. The conditions noted are these: Cavia porcellus. In short, it runs like this: as §2
Assay [25] can be described thus: Cardioprotective effect in Langendorff perfused guinea pig spontaneously beating […] assessed as intraventicular conduction time at 0.1 uM (RVb = 19 to 24 +/- 1 to 2 ms). Type of assay: functional. The conditions noted are these: Cavia porcellus. In short, it runs like this:
as §2

A short description of assay [26]: Cardioprotective effect in Langendorff perfused guinea pig spontaneously beating […] assessed as intraventicular conduction time at 0.01 uM (RVb = 19 to 24 +/- 1 to 2 ms). Format: functional. Particulars: Cavia porcellus. In short, it runs like this:
as §2

Assay [27] is described as follows: Cardioprotective effect in Langendorff perfused guinea pig spontaneously beating […] assessed as intraventicular conduction time at 0.001 uM (RVb = 19 to 24 +/- 1 to 2 ms). Type of assay: functional. Particulars: Cavia porcellus. In short, it runs like this: as §2
Assay [28] is described as follows: Cardioprotective effect in Langendorff perfused guinea pig spontaneously beating […] assessed as atrioventicular conduction time at 10 uM (RVb = 50 to 55 +/- 1 to 4 ms). Type of assay: functional. Particulars: Cavia porcellus. In short, it runs like this: as §2
Assay [29] in a line: Cardioprotective effect in Langendorff perfused guinea pig spontaneously beating […] assessed as atrioventicular conduction time at 0.1 uM (RVb = 50 to 55 +/- 1 to 4 ms). The conditions noted are these: Cavia porcellus. Type of assay: functional. In short, it runs like this:
as §2

Assay [30] is described as follows: Cardioprotective effect in Langendorff perfused guinea pig spontaneously beating […] assessed as atrioventicular conduction time at 0.01 uM (RVb = 50 to 55 +/- 1 to 4 ms). Type of assay: functional. The conditions noted are these: Cavia porcellus. In short, it runs like this: as §2
Assay [31] is described as follows: Cardioprotective effect in Langendorff perfused guinea pig spontaneously beating […] assessed as atrioventicular conduction time at 0.001 uM (RVb = 50 to 55 +/- 1 to 4 ms). Format: functional. The conditions noted are these: Cavia porcellus. In short, it runs like this: as §2
Assay [32] deals with Heart. Briefly: Cardioprotective effect in Langendorff perfused guinea pig spontaneously beating […] assessed as heart rat at 0.001 uM (RVb = 175 to 190 +/- 5 to 11 bpm). Format: functional, Cavia porcellus.
Assay [33] deals with Heart. Briefly: Cardioprotective effect in Langendorff perfused guinea pig spontaneously beating […] assessed as heart rat at 0.01 uM (RVb = 175 to 190 +/- 5 to 11 bpm). Type of assay: functional, Cavia porcellus.
In assay [34] the test system is Heart. Kind of assay: Cardioprotective effect in Langendorff perfused guinea pig spontaneously beating […] assessed as heart rat at 0.1 uM (RVb = 175 to 190 +/- 5 to 11 bpm). Type of assay: functional, Cavia porcellus.
Assay [35] concerns Heart. Briefly: Cardioprotective effect in Langendorff perfused guinea pig spontaneously beating […] assessed as heart rat at 1 uM (RVb = 175 to 190 +/- 5 to 11 bpm). Type of assay: functional, Cavia porcellus.
In assay [36] the test system is Heart. Briefly: Cardioprotective effect in Langendorff perfused guinea pig spontaneously beating […] assessed as heart rat at 10 uM (RVb = 175 to 190 +/- 5 to 11 bpm). Type of assay: functional, Cavia porcellus.
Assay [37] is described as follows: Negative inotropic activity against potassium-induced contraction in guinea pig left atrium assessed as decrease in developed tension at 5 uM relative to control. Type of assay: functional, Cavia porcellus, Cardiac atrium. Also on record: scale not given: the % may be the effect or the level left.
The nature of assay [38]: Antiarrhythmic activity in sinusoidal alternating current-induced guinea pig left atrium assessed as increase in current strength at which extra beats occur at 1 uM measured every 30 mins. Type of assay: functional, Cavia porcellus, Cardiac atrium. In short, it runs like this:
as §1

One may read the inhibition as the share of the control response that was lost under treatment. In general, EC50 refers to the midpoint of the concentration-response curve.

Activity calls are given as the source filed them.

Turning to `O=C(Cn1nc2ccc(Cl)cc2n1)NC[C@@H]1CCCN2CCCC[C@H]12`, the inhibition at 100 µM in assay [1] was determined as 26%. For the same compound, in [2], the half-maximal effective concentration (EC50) was found to be 74 nM. For the same compound, the Activity in assay [3] was 27%; in assay [4] it was 92%; in assay [5], 28%.
In the case of `Cc1cccc(C)c1NC[C@@H]1CCCN2CCCC[C@H]12`, the inhibition at 50 µM in [6] turned out to be 27%. Besides, the half-maximal effective concentration (EC50) in assay [2] was 23 nM. Besides, the Activity in assay [7] was found to be 40%; in [8], 75%; in assay [9], 28%.
For the compound `CN1[C@@H]2CC[C@H]1C[C@@H](OC(=O)C(CO)c1ccccc1)C2` (stereo not given in full), in assay [10], the inhibition entry was “inactive”.
As for `Cc1cccc(C)c1NCC[C@@H]1CCCN2CCCC[C@H]12`, in assay [6], the inhibition at 50 µM was 28%. Besides, the EC50 is 6890 nM in assay [11], 340 nM in [2] and 460 nM in assay [14]. Besides, the Activity in assay [12] was 72%; in assay [13] it was 89%; in assay [15], 208%; in [16], 175 ms; in assay [17], 170 ms; in [20] it was 160 ms. Besides, the Activity was determined as 157 ms in assay [21]; 154 ms in assay [22]; 182 bpm in assay [32]; 171 bpm in [33]; 163 bpm in assay [34]; 142 bpm in [35]. Further, in assay [36], the Activity is 136 bpm. Moreover, the AV conduction time in [18] was 58 ms; in [28], 59 ms; in assay [29] it was 57 ms; in assay [30] it was 56 ms; in [31] it was 53 ms. Further, in assay [19], the Ratio turned out to be 3. For the same compound, the intraventricular conduction time amounted to 21 ms in [23]; 20 ms in assay [24]; 20 ms in [25]; 19 ms in [26]; 19 ms in assay [27].
For `COc1ccc2c(c1)nc(Cc1ccccc1)c(=O)n2C[C@H]1CCCN2CCCC[C@@H]12`, the inhibition at 50 µM in assay [6] was found to be 18%. In addition, the values for the EC50 in assay [11] and in assay [2] were 2750 nM and 110 nM, respectively. The Activity in assay [7] is 62%; in assay [37], 86%; in [38], 14%.
